Measured values: PubChem BioAssay
Calls of active or inactive are those of the source.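 The calls were made as follows, unless noted: active = GFP response above 150% of the DMSO level; inconclusive = fewer than 70 events counted for a yeast strain; inactive = the rest.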

What was measured:
[1] = hit retest on RPL19A-GFP reporter strain – cell-based, S. cerevisiae, flow cytometry, cherry picks, mother/daughter gates, confirmation (AID 2270;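 active = GFP response below 50% of the DMSO control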); conditions: 3 h, at 10 µM, stronger effect = lower value, 100 = same GFP as DMSO wells
[2] = yeast TOR pathway reporter LAP4-GFP change – cell-based, cherry picks, flow cytometry, mother/daughter gates, confirmation (AID 2271;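 active = GFP response above 150% of the DMSO control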;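 also: ratio of sample to DMSO plate mean so 100% equals DMSO level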); conditions: S. cerevisiae LAP4-GFP strain, 3 h, at 10 µM, stronger effect = higher value, 100 means same as DMSO control
In short: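 System: Alexa 633-stained baker's yeast GFP-fusion strain; quantity: 0.2 OD600 cells; timing: compound exposure 3 h at 30 °C, end-over-end rotation; detection: HT flow cytometry, GFP fluorescence channel; measure: per-gate (all, mother, daughter) GFP response vs DMSO; control set: DMSO-only negative wells, rapamycin 400 ng/mL positive wells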

[3] = TOR pathway reporter MEP2-GFP, retest of hits – S. cerevisiae, flow cytometry GFP, cherry picks, confirmation (AID 2272;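 active = GFP response above 150% of the DMSO control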;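 also: ratio of well signal to plate DMSO mean so 100% equals DMSO level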); conditions: S. cerevisiae MEP2-GFP strain, 3 h, at 10 µM, stronger effect = higher value
[4] = yeast AGP1-GFP fluorescence change, single-dose – cell-based, flow cytometry, S. cerevisiae, cherry picks, confirmation (AID 2273);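 also: median GFP channel fluorescence over the whole cell population gate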; conditions: S. cerevisiae AGP1-GFP strain, 3 h, at 10 µM
[5] = TOR pathway CIT2 reporter hit retest – S. cerevisiae, GFP fusion, cherry picks, mother/daughter gates, confirmation (AID 2274); conditions: S. cerevisiae CIT2-GFP strain, flow cytometry, 3 h, at 10 µM, stronger effect = higher value
[6] = measured here: daughter cell gate
[7] = measured here: mother cell gate
[8] = measured here: daughter cell gate response
[9] = measured here: mother cell gate response

| Compound | GFP response vs DMSO [1] | GFP response vs DMSO [1, 6] [%] | GFP response vs DMSO [1, 7] [%] | GFP response relative to DMSO [2] | GFP response relative to DMSO [2, 8] [%] | GFP response relative to DMSO [2, 9] [%] | GFP response vs DMSO [3] | GFP response, % of DMSO [4] | GFP response, % of DMSO [5] | GFP response, % of DMSO [5, 6] [%] | GFP response, % of DMSO [5, 7] [%] |
| --- | --- | --- | --- | --- | --- | --- | --- | --- | --- | --- | --- |
| Oc1c(C(Nc2nc3ccccc3s2)c2ccco2)ccc2cccnc12 (configuration not stated) | 98.9% (inactive) | 98.7 | 95.9 | 149% (inactive) | 132 | 145 | 112% (inactive) | 97.7% (inactive) | 100% (inactive) | 103 | 94.9 |
| COC(=O)Cn1nc(-c2ccccc2)c2cc(Cl)ccc21 | 101% (inactive) | 100 | 101 | 104% (inactive) | 104 | 104 | 109% (inactive) | 102% (inactive) | 114% (inactive) | 116 | 112 |
| CCn1c(=O)c(C(=O)NCc2ccc(OC)c(OC)c2)c(O)c2ccccc21 | 97.6% (inactive) | 99.1 | 99.2 | 94.1% (inactive) | 92.8 | 94 | 100% (inactive) | 103% (inactive) | 105% (inactive) | 106 | 106 |
| O=C(NC(=S)NNC(=O)[C@H]1C[C@@H]1c1ccccc1)c1cccc(F)c1 | 111% (inactive) | 115 | 110 | 150% (active) | 144 | 147 | 135% (inactive) | 109% (inactive) | 137% (inactive) | 141 | 127 |
| O=C(CSc1nnc(C2COc3ccccc3O2)o1)N1CCCC1 (configuration not stated) | 97.8% (inactive) | 98.6 | 98.7 | 94.9% (inactive) | 98.2 | 95.1 | 98.8% (inactive) | 103% (inactive) | 112% (inactive) | 111 | 112 |
| O=C(Nc1cccc(C(F)(F)F)c1)Oc1ccc(Cl)c2cccnc12 | 98% (inactive) | 97.6 | 98.2 | 110% (inactive) | 108 | 111 | 103% (inactive) | 99.3% (inactive) | 108% (inactive) | 110 | 107 |
| O=C1C(Cl)=C(N2CCN(Cc3ccccc3)CC2)C(=O)N1c1ccccc1 | 98.6% (inactive) | 98.4 | 98.5 | 96.2% (inactive) | 95.6 | 96.2 | 100% (inactive) | 97.8% (inactive) | 99.1% (inactive) | 98.1 | 96.6 |
| COC(=O)C1=C(C)NC(C)=C(C(=O)OC)C1c1ccc(OC(=O)c2oc3ccccc3c2C)c(OC)c1 | 98.8% (inactive) | 98.1 | 98.8 | 90% (inactive) | 90.4 | 89.9 | 98.8% (inactive) | 103% (inactive) | 103% (inactive) | 102 | 104 |
| Cc1ccccc1N1C(=O)c2cccc3c(N(C)CCO)ccc(c23)C1=O | 99.5% (inactive) | 99.8 | 100 | 100% (inactive) | 99.3 | 98.5 | 104% (inactive) | 103% (inactive) | 101% (inactive) | 102 | 100 |
| O=C1c2cccc3c([N+](=O)[O-])ccc(c23)C(=O)N1O | 131% (inactive) | 136 | 124 | 249% (active) | 250 | 251 | 404% (active) | 132% (inactive) | 256% (active) | 247 | 223 |
| CC(=O)c1sc(NC(=O)c2ccco2)nc1-c1ccccc1 | 98.4% (inactive) | 101 | 96.5 | 107% (inactive) | 101 | 108 | 103% (inactive) | 94.9% (inactive) | 110% (inactive) | 112 | 108 |
| CCc1oc2ccccc2c1C(=O)CCN1CCCCC1 | 99.6% (inactive) | 98.4 | 99.6 | 102% (inactive) | 99.1 | 103 | 101% (inactive) | 101% (inactive) | 98.8% (inactive) | 99.2 | 96.8 |
| Cc1cc(S(=O)(=O)c2ccc([N+](=O)[O-])cn2)ccc1Br | 87.9% (inactive) | 89.9 | 82.2 | 143% (inactive) | 118 | 156 | 114% (inactive) | 113% (inactive) | 120% (inactive) | 138 | 103 |
| COc1ccc(CNC(=O)c2nc(S(=O)(=O)Cc3ccccc3)ncc2Cl)cc1 | 102% (inactive) | 104 | 101 | 107% (inactive) | 107 | 108 | 116% (inactive) | 103% (inactive) | 106% (inactive) | 106 | 105 |
| O=C(Cc1ccc(-c2ccccc2)cc1)OCC(=O)N1CCCC1=O | 96.5% (inactive) | 93.9 | 97.2 | 112% (inactive) | 111 | 114 | 97.8% (inactive) | 96.3% (inactive) | 91.3% (inactive) | 89.9 | 91.2 |
| CCOc1cccc(C(=O)Nc2ccc(NC(=O)c3cc4ccccc4o3)c(OC)c2)c1 | 96.2% (inactive) | 96.4 | 97.2 | 91.5% (inactive) | 91.2 | 90.8 | 98.3% (inactive) | 94.8% (inactive) | 103% (inactive) | 103 | 102 |
| CCCCC(=O)NNC(=S)NC(=O)c1ccc(C)cc1 | 116% (inactive) | 111 | 111 | 249% (active) | 204 | 233 | 134% (inactive) | 100% (inactive) | 119% (inactive) | 114 | 110 |
| O=C(NNC(=S)NC(=O)c1cn(-c2ccccc2)nc1-c1ccccc1)c1ccncc1 | 98% (inactive) | 101 | 94.8 | 143% (inactive) | 125 | 146 | 101% (inactive) | 99.5% (inactive) | 98.6% (inactive) | 103 | 96 |
| CC(C)c1ccc(C2C3CSCC=C3C(C#N)=C(N)C2(C#N)C#N)cc1 (configuration not stated) | 97.2% (inactive) | 97.8 | 95.3 | 111% (inactive) | 108 | 115 | 101% (inactive) | 105% (inactive) | 99.7% (inactive) | 100 | 97.7 |
| N=c1ccn(CC(=O)c2ccc(-c3ccccc3)cc2)cc1 | 99.7% (inactive) | 99.3 | 98.8 | 96.5% (inactive) | 93.6 | 99.5 | 104% (inactive) | 92.1% (inactive) | 96.4% (inactive) | 96.4 | 95.6 |
| CC(=O)Nc1ccc(NC(=O)c2nc(S(=O)(=O)Cc3ccccc3)ncc2Cl)cc1 | 98.5% (inactive) | 99.8 | 96.9 | 106% (inactive) | 105 | 105 | 110% (inactive) | 96.8% (inactive) | 100% (inactive) | 101 | 99.3 |
| O=C(Cc1ccc(Cl)cc1)NNC(=S)NC(=O)c1cccs1 | 104% (inactive) | 104 | 104 | 150% (active) | 151 | 151 | 114% (inactive) | 102% (inactive) | 109% (inactive) | 115 | 104 |
| O=[N+]([O-])/C=C/c1cn(Cc2ccc(Cl)cc2)c2ccccc12 | 105% (inactive) | 102 | 103 | 95% (inactive) | 95.6 | 96.2 | 100% (inactive) | 98.3% (inactive) | 106% (inactive) | 106 | 102 |
| CCn1c2ccccc2c2cc(/C=N/n3cn[nH]c3=S)ccc21 | 93.6% (inactive) | 91.6 | 93.3 | 139% (inactive) | 128 | 141 | 97.2% (inactive) | 94.3% (inactive) | 87.5% (inactive) | 86.9 | 84.8 |
| O=c1c2c(-c3ccc(Cl)cc3)csc2ncn1/N=C/c1cccc([N+](=O)[O-])c1O | 99.3% (inactive) | 99.3 | 98.6 | 97.7% (inactive) | 95 | 99.5 | 99.5% (inactive) | 96.2% (inactive) | 99.3% (inactive) | 98.3 | 98 |
| CCc1nn2c(N3CCOCC3)cc(C)nc2c1-c1ccc(F)cc1 | 99.8% (inactive) | 99.8 | 98.4 | 104% (inactive) | 104 | 104 | 106% (inactive) | 98.6% (inactive) | 95.8% (inactive) | 101 | 94.9 |
| CC(C)c1nnc(NC(=O)c2nc(S(=O)(=O)Cc3ccccc3)ncc2Cl)s1 | 98.5% (inactive) | 101 | 95.4 | 102% (inactive) | 101 | 100 | 106% (inactive) | 102% (inactive) | 100% (inactive) | 99.3 | 99.3 |
